In ChEMBL document CHEMBL4118021, “Studies of TAK1-centered polypharmacology with novel covalent TAK1 inhibitors” (Bioorg Med Chem, 2017):
Activity calls are given as the source filed them. The rule behind the calls is not given here.

Experiments:
[1] = target: Serine/threonine-protein kinase A-Raf (Homo sapiens) (UniProt P10398); assay: Inhibition of ARAF in human SKCO1 cells at 1 uM after 4 hrs using biotin labeled DLKSNNIFLHEGLTVK probe by mass-spectrometric analysis relative to control; type: cell-based
Chain of Serine/threonine-protein kinase A-Raf (Homo sapiens) (P10398 whole entry): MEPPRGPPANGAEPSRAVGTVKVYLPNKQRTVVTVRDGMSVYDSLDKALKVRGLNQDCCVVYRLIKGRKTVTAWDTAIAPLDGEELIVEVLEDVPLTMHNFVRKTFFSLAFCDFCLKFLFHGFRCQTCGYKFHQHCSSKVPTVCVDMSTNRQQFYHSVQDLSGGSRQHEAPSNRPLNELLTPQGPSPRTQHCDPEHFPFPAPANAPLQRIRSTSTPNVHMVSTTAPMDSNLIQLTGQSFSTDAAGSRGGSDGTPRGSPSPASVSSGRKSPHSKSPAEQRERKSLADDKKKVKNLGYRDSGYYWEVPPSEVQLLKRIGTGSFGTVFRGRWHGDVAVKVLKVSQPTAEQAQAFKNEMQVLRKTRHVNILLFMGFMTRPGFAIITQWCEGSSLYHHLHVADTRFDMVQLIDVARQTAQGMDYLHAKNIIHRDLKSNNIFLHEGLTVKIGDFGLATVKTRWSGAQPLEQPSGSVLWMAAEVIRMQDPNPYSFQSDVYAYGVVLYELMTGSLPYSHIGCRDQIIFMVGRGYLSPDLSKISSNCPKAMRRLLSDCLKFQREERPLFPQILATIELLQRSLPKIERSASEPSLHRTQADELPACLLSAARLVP

[2] = target: Serine/threonine-protein kinase ATR (Homo sapiens) (UniProt Q13535); assay: Inhibition of ATR in human SKCO1 cells at 1 uM after 4 hrs using biotin labeled FYIMMCKPK probe by mass-spectrometric analysis relative to control; type: cell-based
[3] = target: Serine/threonine-protein kinase/endoribonuclease IRE2 (Homo sapiens) (UniProt Q76MJ5); assay: Inhibition of IRE2 in human SKCO1 cells at 1 uM after 4 hrs using biotin labeled DLKPGNILITGPDSQGLGR probe by mass-spectrometric analysis relative to control; type: cell-based
Chain of Serine/threonine-protein kinase/endoribonuclease IRE2 (Homo sapiens) (Q76MJ5 35-926 limits assumed): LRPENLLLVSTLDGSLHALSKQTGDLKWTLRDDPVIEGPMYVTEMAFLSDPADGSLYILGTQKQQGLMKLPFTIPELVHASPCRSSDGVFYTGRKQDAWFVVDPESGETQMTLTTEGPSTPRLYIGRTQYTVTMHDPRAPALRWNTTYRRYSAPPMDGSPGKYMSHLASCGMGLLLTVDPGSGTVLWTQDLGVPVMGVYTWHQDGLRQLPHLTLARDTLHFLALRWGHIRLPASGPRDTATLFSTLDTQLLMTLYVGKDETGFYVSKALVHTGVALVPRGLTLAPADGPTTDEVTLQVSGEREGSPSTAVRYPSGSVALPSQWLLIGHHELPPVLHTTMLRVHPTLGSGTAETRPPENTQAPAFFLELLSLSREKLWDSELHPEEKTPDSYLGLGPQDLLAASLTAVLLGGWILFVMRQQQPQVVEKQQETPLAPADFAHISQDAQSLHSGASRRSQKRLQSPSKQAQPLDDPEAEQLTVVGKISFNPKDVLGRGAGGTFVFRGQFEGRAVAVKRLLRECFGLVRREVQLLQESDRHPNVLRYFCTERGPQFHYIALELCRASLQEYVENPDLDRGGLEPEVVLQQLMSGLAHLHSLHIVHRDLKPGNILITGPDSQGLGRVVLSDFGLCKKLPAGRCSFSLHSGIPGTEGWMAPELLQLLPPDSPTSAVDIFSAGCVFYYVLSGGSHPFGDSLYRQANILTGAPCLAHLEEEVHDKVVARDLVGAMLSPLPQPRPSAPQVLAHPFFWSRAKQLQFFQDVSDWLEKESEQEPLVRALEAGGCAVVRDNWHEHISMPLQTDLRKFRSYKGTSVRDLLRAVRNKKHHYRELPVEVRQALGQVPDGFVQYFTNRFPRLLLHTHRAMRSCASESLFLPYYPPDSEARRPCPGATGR

[4] = target: Mitogen-activated protein kinase 8 (Homo sapiens) (UniProt P45983); assay: Inhibition of JNK1 in human SKCO1 cells at 1 uM after 4 hrs using biotin labeled DLKPSNIVVK probe by mass-spectrometric analysis relative to control; type: cell-based
Chain of Mitogen-activated protein kinase 8 (Homo sapiens) (P45983 whole entry): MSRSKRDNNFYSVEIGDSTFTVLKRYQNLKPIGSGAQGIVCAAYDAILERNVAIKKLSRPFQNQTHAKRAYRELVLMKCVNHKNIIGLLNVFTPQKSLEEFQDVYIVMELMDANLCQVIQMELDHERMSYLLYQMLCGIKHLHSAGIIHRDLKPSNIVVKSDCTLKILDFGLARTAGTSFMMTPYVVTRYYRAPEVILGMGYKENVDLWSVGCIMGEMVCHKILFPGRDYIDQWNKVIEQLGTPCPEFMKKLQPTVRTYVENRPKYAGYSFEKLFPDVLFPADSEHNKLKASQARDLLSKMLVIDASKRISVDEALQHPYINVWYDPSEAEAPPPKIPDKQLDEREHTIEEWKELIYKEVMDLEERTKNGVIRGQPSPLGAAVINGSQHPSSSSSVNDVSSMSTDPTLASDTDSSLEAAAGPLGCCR

[5] = target: T1, Dual specificity mitogen-activated protein kinase kinase 4 (Homo sapiens) (UniProt P45985); assay: Inhibition of MAP2K4 in human SKCO1 cells at 1 uM after 4 hrs using biotin labeled DIKPSNILLDR probe by mass-spectrometric analysis relative to control; type: cell-based
T1 sequence (whole entry): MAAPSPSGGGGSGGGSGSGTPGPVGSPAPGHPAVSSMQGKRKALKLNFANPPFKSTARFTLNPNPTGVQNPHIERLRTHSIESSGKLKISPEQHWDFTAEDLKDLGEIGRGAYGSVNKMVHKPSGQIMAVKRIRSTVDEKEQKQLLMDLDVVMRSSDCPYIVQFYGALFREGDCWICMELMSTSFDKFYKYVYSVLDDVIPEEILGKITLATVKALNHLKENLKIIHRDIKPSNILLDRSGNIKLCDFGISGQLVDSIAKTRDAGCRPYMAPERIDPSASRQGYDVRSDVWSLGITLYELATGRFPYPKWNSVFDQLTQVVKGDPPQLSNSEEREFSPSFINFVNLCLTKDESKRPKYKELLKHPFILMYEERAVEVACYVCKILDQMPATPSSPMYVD

[6] = target: Wee1-like protein kinase (Homo sapiens) (UniProt P30291); assay: Inhibition of Wee1 in human SKCO1 cells at 1 uM after 4 hrs using biotin labeled YIHSMSLVHMDIKPSNIFISR probe by mass-spectrometric analysis relative to control; type: cell-based
Procedure, shortened: (§1)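 Live SK-CO-1 cells treated 4 h at 1 μM (DMSO control); cells lysed and lysates labeled with lysine-reactive ATP/ADP-biotin probe (KiNativ); probe-labeled kinase peptides quantified by mass spectrometry; inhibition expressed as percent reduction in probe-dependent recovery versus DMSO-treated cells.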

[7] = system: NALM-6; assay: Antiproliferative activity against human NALM6 cells harboring NARS A146T mutant at […] to […] nM after 72 hrs by CellTiter-Glo assay; type: functional, cell-based
[8] = system: NCI-H23; assay: Antiproliferative activity against human NCI-H23 cells harboring KRAS G12C mutant after 72 hrs by CellTiter-Glo assay; type: functional, cell-based
Procedure, shortened: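 NCI-H23 or NCI-H358 cells seeded at 2000 cells/well and grown 48 h before drug. Varying doses were added and cells incubated 72 h. Viability was read as CellTiter-Glo luminescence, and growth-inhibition IC50 was calculated from dose-response curves.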

[9] = system: MAP4K2 / germinal center kinase (Homo sapiens); assay: Inhibition of GCK in human SKCO1 cells at 1 uM after 4 hrs using biotin labeled DIKGANLLLTLQGDVK probe by mass-spectrometric analysis relative to control
[10] = target: Cyclin-dependent kinase 6 (Homo sapiens) (UniProt Q00534); assay: Inhibition of CDK6 in human SKCO1 cells at 1 uM after 4 hrs using biotin labeled DLKPQNILVTSSGQIK probe by mass-spectrometric analysis relative to control; type: cell-based
Chain of Cyclin-dependent kinase 6 (Homo sapiens) (Q00534 whole entry): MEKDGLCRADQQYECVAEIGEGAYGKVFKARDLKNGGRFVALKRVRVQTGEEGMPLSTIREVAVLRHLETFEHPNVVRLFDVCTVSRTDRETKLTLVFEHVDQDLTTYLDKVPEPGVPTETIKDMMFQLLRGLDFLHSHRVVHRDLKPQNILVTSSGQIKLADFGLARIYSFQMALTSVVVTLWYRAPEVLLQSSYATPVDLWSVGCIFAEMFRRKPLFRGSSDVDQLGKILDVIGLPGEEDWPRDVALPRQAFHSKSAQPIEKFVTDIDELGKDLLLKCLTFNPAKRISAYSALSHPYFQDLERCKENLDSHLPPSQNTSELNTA

[11] = target: Proto-oncogene tyrosine-protein kinase Src (Homo sapiens) (UniProt P12931); assay: Inhibition of SRC in human SKCO1 cells at 1 uM after 4 hrs using biotin labeled QGAKFPIKWTAPEAALYGR probe by mass-spectrometric analysis relative to control; type: cell-based
Chain of Proto-oncogene tyrosine-protein kinase Src (Homo sapiens) (P12931 2-536 limits assumed): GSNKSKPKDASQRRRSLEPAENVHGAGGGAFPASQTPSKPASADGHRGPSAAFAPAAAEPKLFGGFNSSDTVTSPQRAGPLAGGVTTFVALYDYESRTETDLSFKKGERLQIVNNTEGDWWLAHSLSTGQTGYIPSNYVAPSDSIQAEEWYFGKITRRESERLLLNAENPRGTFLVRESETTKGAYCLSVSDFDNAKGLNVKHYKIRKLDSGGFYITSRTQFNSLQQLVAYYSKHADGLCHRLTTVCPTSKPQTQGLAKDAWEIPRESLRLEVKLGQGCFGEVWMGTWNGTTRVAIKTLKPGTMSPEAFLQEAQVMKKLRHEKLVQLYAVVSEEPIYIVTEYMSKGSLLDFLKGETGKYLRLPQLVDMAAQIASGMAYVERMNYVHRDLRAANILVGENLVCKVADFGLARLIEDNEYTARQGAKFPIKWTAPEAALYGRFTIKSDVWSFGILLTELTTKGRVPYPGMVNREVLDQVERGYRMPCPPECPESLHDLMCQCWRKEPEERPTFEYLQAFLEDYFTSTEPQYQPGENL

[12] = target: Receptor tyrosine-protein kinase erbB-2 (Homo sapiens) (UniProt P04626); assay: Inhibition of HER2/ErbB2 in human SKCO1 cells at 1 uM after 4 hrs using biotin labeled GIWIPDGENVKIPVAIKVLR probe by mass-spectrometric analysis relative to control; type: cell-based
Chain of Receptor tyrosine-protein kinase erbB-2 (Homo sapiens) (P04626 whole entry): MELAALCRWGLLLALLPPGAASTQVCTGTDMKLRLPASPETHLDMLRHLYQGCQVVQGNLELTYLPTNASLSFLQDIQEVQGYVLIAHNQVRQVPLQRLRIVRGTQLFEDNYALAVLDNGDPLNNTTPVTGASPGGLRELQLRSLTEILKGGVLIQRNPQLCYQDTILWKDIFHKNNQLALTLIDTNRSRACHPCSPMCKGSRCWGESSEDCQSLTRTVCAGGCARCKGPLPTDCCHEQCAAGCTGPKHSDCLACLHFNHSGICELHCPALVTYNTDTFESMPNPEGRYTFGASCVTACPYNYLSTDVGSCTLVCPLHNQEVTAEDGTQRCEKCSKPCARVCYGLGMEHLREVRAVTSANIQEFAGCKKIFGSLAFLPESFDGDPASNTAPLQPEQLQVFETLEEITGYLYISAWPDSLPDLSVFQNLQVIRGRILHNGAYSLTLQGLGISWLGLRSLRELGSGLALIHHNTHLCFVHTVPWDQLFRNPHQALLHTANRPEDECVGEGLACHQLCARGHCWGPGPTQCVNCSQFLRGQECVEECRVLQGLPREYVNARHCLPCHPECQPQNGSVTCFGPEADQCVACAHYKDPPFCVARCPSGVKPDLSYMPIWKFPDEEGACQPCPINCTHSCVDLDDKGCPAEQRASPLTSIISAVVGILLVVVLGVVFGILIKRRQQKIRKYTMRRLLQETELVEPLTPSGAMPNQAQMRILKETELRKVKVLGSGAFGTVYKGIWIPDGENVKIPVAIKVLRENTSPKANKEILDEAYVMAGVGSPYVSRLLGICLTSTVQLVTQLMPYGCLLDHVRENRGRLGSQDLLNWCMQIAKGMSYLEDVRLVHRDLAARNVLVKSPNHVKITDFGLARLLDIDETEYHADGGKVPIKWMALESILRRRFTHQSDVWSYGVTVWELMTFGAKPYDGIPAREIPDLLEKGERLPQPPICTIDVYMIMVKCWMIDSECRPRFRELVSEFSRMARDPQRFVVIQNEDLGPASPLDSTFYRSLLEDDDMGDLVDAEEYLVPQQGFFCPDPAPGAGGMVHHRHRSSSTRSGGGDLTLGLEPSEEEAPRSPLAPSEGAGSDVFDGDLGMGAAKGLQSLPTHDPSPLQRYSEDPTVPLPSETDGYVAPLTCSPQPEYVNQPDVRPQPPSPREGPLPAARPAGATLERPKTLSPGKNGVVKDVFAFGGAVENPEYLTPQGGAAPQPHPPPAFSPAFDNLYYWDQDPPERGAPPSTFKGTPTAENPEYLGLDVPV

[13] = target: Dual specificity mitogen-activated protein kinase kinase 2 (Homo sapiens) (UniProt P36507); assay: Inhibition of MAP2K2 in human SKCO1 cells at 1 uM after 4 hrs using biotin labeled DVKPSNILVNSR probe by mass-spectrometric analysis relative to control; type: cell-based; procedure, shortened: as §1
[14] = target: Serine/threonine-protein kinase greatwall (Homo sapiens) (UniProt Q96GX5); assay: Inhibition of MASTL in human SKCO1 cells at 1 uM after 4 hrs using biotin labeled LYAVKVVK probe by mass-spectrometric analysis relative to control; type: cell-based
Chain of Serine/threonine-protein kinase greatwall (Homo sapiens) (Q96GX5 whole entry): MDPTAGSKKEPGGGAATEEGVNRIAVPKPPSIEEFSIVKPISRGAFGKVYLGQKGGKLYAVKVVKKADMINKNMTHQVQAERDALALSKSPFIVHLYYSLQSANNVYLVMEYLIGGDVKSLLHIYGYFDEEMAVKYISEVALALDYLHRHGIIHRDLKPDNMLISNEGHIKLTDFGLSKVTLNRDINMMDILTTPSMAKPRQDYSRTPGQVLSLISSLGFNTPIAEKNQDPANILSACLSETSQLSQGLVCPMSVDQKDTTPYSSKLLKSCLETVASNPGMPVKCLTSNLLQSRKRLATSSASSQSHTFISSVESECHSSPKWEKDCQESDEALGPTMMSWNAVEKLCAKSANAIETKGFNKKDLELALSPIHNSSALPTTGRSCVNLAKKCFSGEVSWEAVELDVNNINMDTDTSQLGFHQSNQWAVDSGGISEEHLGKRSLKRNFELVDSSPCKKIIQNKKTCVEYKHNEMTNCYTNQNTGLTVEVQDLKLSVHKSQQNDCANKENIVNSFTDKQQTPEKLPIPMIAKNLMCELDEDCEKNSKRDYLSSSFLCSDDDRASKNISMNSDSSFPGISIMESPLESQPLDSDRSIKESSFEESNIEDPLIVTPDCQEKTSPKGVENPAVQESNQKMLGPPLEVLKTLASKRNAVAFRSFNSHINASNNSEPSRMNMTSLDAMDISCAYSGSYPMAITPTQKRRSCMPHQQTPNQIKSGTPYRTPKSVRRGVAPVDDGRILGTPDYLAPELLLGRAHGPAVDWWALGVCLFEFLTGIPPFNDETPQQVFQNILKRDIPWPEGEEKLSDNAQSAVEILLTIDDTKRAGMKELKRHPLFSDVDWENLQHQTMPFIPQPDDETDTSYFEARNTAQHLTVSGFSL

[15] = target: Serine/threonine-protein kinase Nek6 (Homo sapiens) (UniProt Q9HC98); assay: Inhibition of NEK6 in human SKCO1 cells at 1 uM after 4 hrs using biotin labeled DIKPANVFITATGVVK probe by mass-spectrometric analysis relative to control; type: cell-based
[16] = target: Serine/threonine-protein kinase Nek7 (Homo sapiens) (UniProt Q8TDX7); assay: Inhibition of NEK7 in human SKCO1 cells at 1 uM after 4 hrs using biotin labeled DIKPANVFITATGVVK probe by mass-spectrometric analysis relative to control; type: cell-based
[17] = target: Tyrosine-protein kinase ZAP-70 (Homo sapiens) (UniProt P43403); assay: Inhibition of ZAP70 in human SKCO1 cells at 1 uM after 4 hrs using biotin labeled ISDFGLSKALGADDSYYTAR probe by mass-spectrometric analysis relative to control; type: cell-based
[18] = system: ASPC1; assay: Antiproliferative activity against human AsPC1 cells harboring KRAS G12D mutant after 72 hrs by CellTiter-Glo assay; type: functional, cell-based; settings: ASPC1, 72 h
[19] = Antiproliferative activity against human SW156 cells harboring wild type KRAS after 72 hrs by CellTiter-Glo assay; type: functional, cell-based

SMILES	inhibition [1] [%]	inhibition [2] [%]	inhibition [3] [%]	inhibition [4] [%]	inhibition [5] [%]	inhibition [6] [%]	Activity [7]	Activity [8]	inhibition [9] [%]	inhibition [10] [%]	inhibition [11] [%]	inhibition [12] [%]	inhibition [13] [%]	inhibition [14] [%]	inhibition [15] [%]	inhibition [16] [%]	inhibition [17] [%]	IC50 [18] [nM]	IC50 [19] [nM]	IC50 ([8]; NCI-H23, 72 h) [nM]
C=CC(=O)Nc1ccccc1Nc1nc(Nc2ccc(N3CCN(C)CC3)cc2)ncc1Cl	57	-8.1	6.9	70	24.9	79	inactive	Active	37.1	–	–	–	–	–	–	–	–	–	–	–
COc1cc(O)c2c(c1)/C=C/C[C@H](O)[C@H](O)C(=O)/C=C\C[C@H](C)OC2=O	85.5	2	21.4	–	26.2	3	–	–	–	68.8	8.5	14.5	95	51.7	4.9	4.9	63.6	6020	2020	1000
C=CC(=O)Nc1ccccc1Oc1nc(Nc2cnn(CCOC)c2)ncc1Cl	–	–	–	0.8	–	–	inactive	–	34.3	54.5	-0.9	-2.2	7.9	41.3	-0.4	-0.4	34.1	1340	3020	–
